Unmarked numbers belong to inactive results. Records with an inconclusive call do not appear. Active and inactive are the calls of the source.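 The calls were made as follows, unless noted: active = growth inhibition above 25% in both replicates, a cutoff set 3 SD above the mean; inconclusive = above 25% in only one replicate; inactive = the rest.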

Assay [1] in a line: S. cerevisiae growth inhibition in permissive medium (OD615), pilot counter-assay for S. cerevisiae lifespan shortening project, permissive growth control (AID 705). As to conditions: OD615, 24 h, at 10 µM, hits give high values. The gist of the method: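 System – S. cerevisiae with engineered DeaD lifespan system · Buffer or medium – SC raffinose/galactose permissive medium · Schedule – cells pre-grown 4 h, then 24 h compound exposure, 30 °C humidified · Technique – culture turbidity as optical density at 615 nm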

A short description of assay [2]: S. cerevisiae growth inhibition in restrictive medium, OD615, pilot screen, restrictive growth control, yeast lifespan reduction project (AID 706;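 active = growth inhibition above a set limit, 3 SD over mean compound inhibition, in both replicates, cut at about 43% in these data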;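 also: modified DeaD lifespan yeast strain shifted to restrictive glucose medium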). As to conditions: OD615, 48 h, at 10 µM, hits give high values. The gist of the method:
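Material: engineered S. cerevisiae DeaD strain / Medium: glucose-based CSMM-D restrictive medium / Compound: single dose of 10 µM compound final, 0.25% DMSO / Timing: 4 h pre-incubation, 48 h exposure at 30 °C / Technique: OD615 absorbance reading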

The nature of assay [3]: doxorubicin toxicity protection in MRP-1 cells – H69AR cells, CellTiter-Glo, duplicate, MRP-1 activator project, pilot screen (AID 807;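 active = viability increase at or above a cutoff of the median across tested compounds plus 3 SD, cut at about 8.5% in these data, passing the limit was not always enough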;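 also: compound pretreatment 18-22 h then 72 h combined with doxorubicin; 0% = doxorubicin alone and 100% = vehicle without doxorubicin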). The following applies: H69AR viability with doxorubicin, CellTiter-Glo luminescence; at 10 µM; hits give high values. On the technique in general: ATP-based viability assays read luminescence as a measure of living cells.
A short description of assay [4]: viability of HCT116 without oncogenic beta-catenin – human colon tumor cells, pilot screen (AID 823;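 active = cell viability at or below a set limit in both duplicate runs, the limit being the all-compound median minus 4 SD, cut at about 23% in these data, passing the limit was not always enough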;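 also: 0% = wells killed by 20 µM Hyamine and 100% = untreated DMSO cell wells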). The following applies: HCT116 beta-catenin knockout viability, CellTiter-Glo, 60 h; at 10 µM; hits give low values.
Assay [5] can be described thus: viability of PTEN-null HCT116 cells – cell-based, HCT116 clonal line, CellTiter-Glo, pilot screen (AID 824;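 active = viability at or below 27.92% in each of two runs, the all-compound median minus 4 SD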;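 also: 0% = 20 µM Hyamine control and 100% = vehicle cell control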). As to conditions: HCT116 PTEN-deleted viability, 60 h, at 10 µM, hits give low values.
The nature of assay [6]: RAM pathway blockade in budding yeast – dse1pr::URA3 reporter, 5-FOA selection, pilot screen (AID 869;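 active = inhibition over a set limit, the all-compound mean plus 3 SD, in both replicate runs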;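 also: 0% = DMSO wells with no growth and 100% = 10 µM 1-NA-PP1 with full growth; RAM network block rescues cells from 5-FOA so hits raise OD615 growth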). The following applies: S. cerevisiae dse1pr::URA3 5-FOA growth, OD615, 2 d; at 10 µM; hits give high values; strain carries analog-sensitive mutant Cbk1 kinase.
Assay [7] can be described thus: RAM signaling pathway blockade in yeast – S. cerevisiae, Pdr1DBD-CYC8 efflux-inhibited sensitized strain, primary screen (AID 1298;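 active = RAM network inhibition above 8.4% in each of two replicates, 3 SD over the compound average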;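 also: 0% = DMSO untreated cells without growth and 100% = 10 µM 1-NA-PP1 full growth; higher means more yeast growth rescued from 5-FOA killing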). As to conditions: S. cerevisiae cbk1-as DSE1-URA3 strain, 5-FOA growth OD615, 2 d; at 50 µM; hits give high values.

In the case of `COc1ccccc1N1CCN(CCCC(=O)c2ccc(F)cc2)CC1`, the growth inhibition in assay [1] is -11.5%; in assay [2], 1.04%. Also, the viability increase in assay [3] is -0.78%. Besides, the viability (as a rule, a read-out of living cells in per cent, often relative to untreated cells) in assay [4] is 80.6%; in assay [5] it was 88.9%. Also, in assay [6], the inhibition (usually the percentage by which the read-out fell short of the control) is 2.29%. Also, in assay [7], the RAM network inhibition was -0.89%.
Take `Cc1onc(-c2ccccc2)c1C(=O)Nc1ccc2c(c1)OCCO2`: the results for the growth inhibition in assay [1] and in assay [2] were -5.44% and -6.46%, respectively. The viability increase in assay [3] is -0.35%. Moreover, the viability is 96.6% in assay [4] and 94.9% in assay [5]. Besides, the inhibition in assay [6] was 2.96%. In addition, the RAM network inhibition in assay [7] was 2.34%.
On to `Cn1c(NC(=O)c2ccc(C(C)(C)C)cc2)cc(=O)n(C)c1=O`, for which the growth inhibition was -2.62% in assay [1] and -6.46% in assay [2]. In addition, in assay [3], the viability increase is -2.04%. Also, the viability in assay [4] was 91.1%; in assay [5], 96.5%. Moreover, the inhibition in assay [6] is 1.97%. The RAM network inhibition in assay [7] was 1.63%.
As to `CCn1c(SCC(=O)Nc2cccc(F)c2)nc2c(c1=O)SC(C)C2` (stereo unspecified), the results for the growth inhibition in assay [1] and in assay [2] were -11.8% and -1.47%, respectively. Moreover, the viability increase in assay [3] was -0.53%. Further, the viability is 94.8% in assay [4] and 86.8% in assay [5]. Moreover, the inhibition in assay [6] is 1.57%. Further, the RAM network inhibition in assay [7] was 4.64%.
With `COc1ccc(N)cc1C#N`, the growth inhibition in assay [1] is -7.31%; in assay [2] it was -5.58%. For the same molecule, the viability increase in assay [3] is -3.17%. Also, the viability in assay [4] was 98.5%; in assay [5], 93.6%. Moreover, the inhibition in assay [6] is 1.06%. In addition, in assay [7], the RAM network inhibition is 1.63%.
Turning to `O=C(c1ccco1)N1CCN(c2ncccn2)CC1`, the growth inhibition was -12.9% in assay [1] and -5.72% in assay [2]. In addition, the viability increase in assay [3] is -1.88%. Moreover, the viability in assay [4] is 98.9%; in assay [5] it was 96.3%. Moreover, in assay [6], the inhibition was 2.97%. Also, the RAM network inhibition in assay [7] was -0.22%.
On to `CCN(CC)S(=O)(=O)c1cc(C(=O)Nc2ccc(Cl)cn2)ccc1C`, for which the growth inhibition in assay [1] was -5.56%; in assay [2], -11.5%. Besides, in assay [3], the viability increase was 2.78%. For the same molecule, the figures for the viability in assay [4] and in assay [5] were 52.9% and 74.2%, respectively. Besides, in assay [6], the inhibition was 1.1%. For the same molecule, the RAM network inhibition in assay [7] was -0.26%.
On to `CC1=CC(c2ccccc2)n2nc(NS(=O)(=O)c3ccc(C)cc3)nc2N1` (stereo unspecified), for which the results for the growth inhibition in assay [1] and in assay [2] were -9.59% and 5.79%, respectively. Moreover, the viability increase in assay [3] is -1.29%. Moreover, the viability is 100% in assay [4] and 99.5% in assay [5]. The inhibition in assay [6] was 0.09%. In addition, the RAM network inhibition in assay [7] is 2.86%.
As for `CCN1CCN(Cc2ccc(NC(=O)Nc3ccc(OC)cc3)cc2)CC1`, the growth inhibition in assay [1] was 5.68%; in assay [2], 1.98%. Also, the viability increase in assay [3] is 0.19%. Also, the figures for the viability in assay [4] and in assay [5] were 104% and 108%, respectively. Besides, in assay [6], the inhibition is 2.09%. For the same molecule, the RAM network inhibition in assay [7] is 1.09%.
Turning to `COCCn1c(SCC(=O)NCC2CCCO2)nc2c(c1=O)SC(C)C2` (stereo unspecified), the growth inhibition was -7.14% in assay [1] and -0.265% in assay [2]. In assay [3], the viability increase was -0.65%. For the same molecule, the viability in assay [4] was 110%; in assay [5], 109%. Besides, in assay [6], the inhibition was 1.19%. In addition, the RAM network inhibition in assay [7] was 3.08%.
For the molecule `Cc1cc(=O)c2c(C)nn(-c3ccccc3)c2[nH]1`, the values for the growth inhibition in assay [1] and in assay [2] were -2.51% and 2.11%, respectively. In addition, the viability increase in assay [3] was -2.26%. Moreover, the viability in assay [4] is 96.7%; in assay [5], 92.3%. Moreover, the inhibition in assay [6] is 2.23%. Moreover, the RAM network inhibition in assay [7] is 1.4%.
As to `CCOC(=O)c1csc(NC(=O)C(C)(C)C)n1`, the growth inhibition in assay [1] is -6.04%; in assay [2], -0.045%. Also, in assay [3], the viability increase was 2.71%. Besides, the figures for the viability in assay [4] and in assay [5] were 105% and 98.8%, respectively. Also, in assay [6], the inhibition was 0.48%. Besides, in assay [7], the RAM network inhibition is -1.57%.
For the molecule `COc1ccc(C(=O)N2CCN(S(=O)(=O)c3ccc(C)cc3C)CC2)cc1OC`, the growth inhibition is -11.3% in assay [1] and -13.3% in assay [2]. Moreover, in assay [3], the viability increase was 0.12%. Further, the viability in assay [4] was 93.2%; in assay [5], 90.3%. Moreover, the inhibition in assay [6] was 1.12%. Besides, in assay [7], the RAM network inhibition was 2.18%.
As to `Cc1noc(C(=O)NCc2cccnc2)c1Cl`, the values for the growth inhibition in assay [1] and in assay [2] were -7.93% and -8.18%, respectively. Further, the viability increase in assay [3] was 1.31%. Further, the values for the viability in assay [4] and in assay [5] were 110% and 101%, respectively. Besides, in assay [6], the inhibition was 0.865%. For the same molecule, in assay [7], the RAM network inhibition was 5.93%.
With `CCOC(=O)c1ccc(NC(=O)NS(=O)(=O)c2ccc(C)cc2)cc1`, the figures for the growth inhibition in assay [1] and in assay [2] were -7.83% and -3.95%, respectively. The viability increase in assay [3] is -1.46%. Also, the viability in assay [4] was 105%; in assay [5] it was 94%. In addition, the inhibition in assay [6] is 3.13%. Besides, the RAM network inhibition in assay [7] was 6.08%.
Turning to `Cc1cc(NS(=O)(=O)c2ccccc2)c(C)c(Cl)c1O`, the figures for the growth inhibition in assay [1] and in assay [2] were -8.22% and -15.3%, respectively. The viability increase in assay [3] is -4.31%. Also, the viability is 1.97% (active) in assay [4] and 3.14% (active) in assay [5]. Moreover, the inhibition in assay [6] was 2.38%. Also, the RAM network inhibition in assay [7] is 6.4%.
On to `COC(=O)C1=C(C)NC(=O)NC1C1CC=CCC1` (stereo unspecified), for which the growth inhibition in assay [1] was -13.7%; in assay [2] it was -8.8%. For the same molecule, in assay [3], the viability increase was 0.06%. Further, the viability in assay [4] was 96.2%; in assay [5], 95.5%. Further, the inhibition in assay [6] is 3.1%. In addition, the RAM network inhibition in assay [7] was 6.9%.
Regarding `CCOc1ccccc1Nc1cc(C)nc2nc(C)nn12`, the figures for the growth inhibition in assay [1] and in assay [2] were -11.9% and -9.62%, respectively. Further, the viability increase in assay [3] is -2.37%. Besides, the values for the viability in assay [4] and in assay [5] were 104% and 97.2%, respectively. Moreover, the inhibition in assay [6] was 1.67%. For the same molecule, in assay [7], the RAM network inhibition was -1.47%.
